Test results from ChEMBL document CHEMBL1148825, “Beta- and gamma-di- and tripeptides as potential substrates for the oligopeptide transporter hPepT1” (J Med Chem, 2007).
Activity calls are given as the source filed them. The calls are words filed in the database; no cut-off is given here. Square brackets hold non-standard residues; d marks the D form. Peptide text beside a SMILES is read from it. Sar = CNCC(=O)O

Columns and labels:
[1] = Apparent permeability from apical to basolateral side of human Caco-2 cells in presence of 5 mM GlySar; type: ADME, cell-based; settings: Caco-2, with GlySar 5 mM
[2] = Apparent permeability from apical to basolateral side of human Caco-2 cells; type: ADME, cell-based
Procedure, shortened: (§1)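 Caco-2 monolayers (passage 94-100) on polycarbonate inserts, differentiated 24 ± 1 days. Transport in HBSS with pH gradient: apical pH 6.0 (10 mM MES), basolateral pH 7.4 (25 mM HEPES), 0.5% DMSO final. Samples taken at intervals, replaced with HBSS + 0.5% DMSO. Papp = dQ/dt × 1/(A × c0), from steady-state flux; n = 3-4.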

[3] = Apparent permeability from basolateral to apical side of human Caco-2 cells; type: ADME, cell-based; procedure, shortened: as §1
[4] = molecular target: T1, Solute carrier family 15 member 1 (Homo sapiens) (UniProt P46059); assay: Inhibition of [3H]GlySar uptake at human PepT1 in Caco-2 cells; type: cell-based
T1 sequence (whole entry): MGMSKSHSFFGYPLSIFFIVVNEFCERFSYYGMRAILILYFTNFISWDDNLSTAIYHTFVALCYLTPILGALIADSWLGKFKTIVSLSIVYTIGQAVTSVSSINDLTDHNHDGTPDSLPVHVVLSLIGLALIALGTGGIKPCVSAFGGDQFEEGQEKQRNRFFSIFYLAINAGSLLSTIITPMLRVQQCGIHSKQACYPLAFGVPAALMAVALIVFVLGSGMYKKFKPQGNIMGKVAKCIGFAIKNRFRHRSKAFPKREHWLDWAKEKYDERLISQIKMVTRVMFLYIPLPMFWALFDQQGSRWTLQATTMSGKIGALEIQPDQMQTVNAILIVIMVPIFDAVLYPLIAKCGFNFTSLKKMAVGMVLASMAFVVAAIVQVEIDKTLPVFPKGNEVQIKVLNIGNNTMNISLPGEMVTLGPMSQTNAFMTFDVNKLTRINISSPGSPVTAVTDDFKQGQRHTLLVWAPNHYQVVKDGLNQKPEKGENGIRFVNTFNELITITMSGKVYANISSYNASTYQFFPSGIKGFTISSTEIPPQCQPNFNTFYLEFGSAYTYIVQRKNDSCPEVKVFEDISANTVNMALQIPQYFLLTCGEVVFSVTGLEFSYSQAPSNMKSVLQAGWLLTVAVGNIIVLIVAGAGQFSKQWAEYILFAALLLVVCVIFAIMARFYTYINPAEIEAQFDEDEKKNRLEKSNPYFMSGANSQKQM
Procedure, shortened: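 Uptake into differentiated Caco-2 monolayers under apical pH 6.0/basolateral pH 7.4 HBSS. 5 min incubation with 1 µCi/mL [3H]GlySar (250 nM), with or without 4 mM test compound in the apical donor chamber. Stopped by removing solution and three ice-cold HBSS washes. Monolayer radioactivity counted relative to control; SD, n = 3, significance at p < 0.05.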

[5] = Apparent permeability from apical to basolateral side of human Caco-2 cells at pH 7.4 after 180 mins; type: ADME, cell-based; settings: Caco-2, pH 7.4
Procedure, shortened: (§2)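 Caco-2 monolayers (passage 94-100, differentiated 24 ± 1 days on inserts). Transport in HBSS at pH 7.4 on both sides, 0.5% DMSO final, over 180 min. Run with and without P-gp inhibitor GF120918 at 2 µM. Samples taken at intervals. Papp from steady-state flux divided by filter area and initial donor concentration.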

[6] = Apparent permeability from basolateral to apical side of human Caco-2 cells at pH 7.4 after 180 mins; type: ADME, cell-based; settings: Caco-2, pH 7.4; procedure, shortened: as §2
[7] = Apparent permeability across human Caco-2 cells; type: ADME, cell-based
Procedure, shortened: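 Caco-2 monolayers (passage 94-100) on 0.4 µm polycarbonate inserts, seeded 4.4 × 10^5 cells per cm2, differentiated 24 ± 1 days. Transport in HBSS with 0.5% DMSO, apical pH 6.0 (10 mM MES), basolateral pH 7.4 (25 mM HEPES); P-gp runs at pH 7.4. Both directions sampled over time. Papp = dQ/dt × 1/(A × c0); n = 3-4.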

| Structure (SMILES) | Papp A→B [1] [×10⁻⁶ cm/s] | Papp A→B [2] [×10⁻⁶ cm/s] | Papp B→A [3] [×10⁻⁶ cm/s] | Activity [4] | Papp A→B at 3 h [5] [×10⁻⁶ cm/s] | Papp B→A at 3 h [6] [×10⁻⁶ cm/s] | Papp [7] [×10⁻⁶ cm/s] |
| --- | --- | --- | --- | --- | --- | --- | --- |
| C[C@@H](CC(=O)O)NC(=O)C[C@H](C)NC(=O)C[C@@H](N)CO | 0.043 | 0.044 | – | inactive | – | – | – |
| CCC[C@@H](C[C@H](C)NC(=O)[C@H](C)C[C@@H](NC(=O)[C@@H](Cc1ccccc1)C[C@@H](C)N)C(C)C)C(=O)O | 0.028 | 0.033 | 0.097 | Active | 0.021 | 0.115 | – |
| CN(CC(=O)O)C(=O)CN [GLYCYLSARCOSINE] (H-Gly-[Sar]-OH) | – | – | – | – | – | – | 11 |
| NCCCC[C@@H](CC(=O)N[C@H](CC(=O)O)Cc1ccccc1)NC(=O)C[C@@H](N)CO | 0.031 | 0.037 | 0.071 | Active | – | – | – |
| C[C@H](N)CC(=O)N[C@@H](CCCCN)CC(=O)N[C@H](CC(=O)O)Cc1ccccc1 | 0.039 | 0.049 | 0.061 | Active | – | – | – |
| NCCCC[C@H](N)CC(=O)N[C@H](CC(=O)O)Cc1ccccc1 | 0.045 | 0.072 | 0.075 | Active | – | – | – |

The next lines start with results.

| Papp A→B [1] [×10⁻⁶ cm/s] | Papp A→B [2] [×10⁻⁶ cm/s] | Papp B→A [3] [×10⁻⁶ cm/s] | Activity [4] | Papp A→B at 3 h [5] [×10⁻⁶ cm/s] | Papp B→A at 3 h [6] [×10⁻⁶ cm/s] | Structure (SMILES) | Papp [7] [×10⁻⁶ cm/s] |
| --- | --- | --- | --- | --- | --- | --- | --- |
| 0.023 | 0.024 | 0.071 | Active | – | – | CC(C)C[C@@H](CNC(=O)[C@@H](C)CNC(=O)[C@H](CN)C(C)C)C(=O)O | – |
| 0.055 | 0.095 | 0.084 | Active | – | – | CC(C)C[C@@H](CC(=O)O)NC(=O)[C@@H](C)CN | – |
| 0.393 | 0.754 | 0.124 | Active | – | – | CC(C)[C@H](N)CC(=S)N[C@@H](C)CC(=O)O | – |
| 0.291 | 0.613 | 0.129 | Active | – | – | CC(C)C[C@@H](CC(=O)O)NC(=O)C[C@H](C)N | – |
| – | 0.037 | 0.078 | Active | 0.044 | 0.051 | C[C@H](N)CC(=O)N[C@@H](CCCCN)CC(=O)O | – |
| 0.026 | 0.034 | 0.094 | inactive | – | – | CC(C)C[C@H](CCNC(=O)[C@H](C)CCNC(=O)[C@@H](CCN)C(C)C)C(=O)O | – |
